Measurements reported in article PMC12239073 (Molecular Pharmaceutics, 2025).

How the values were obtained:
[1] = approximate, from the literature; ref not given; cited from earlier work
[2] = pH of saturated solutions in biorelevant media; format: physicochemical; details: 24 h, 37 °C, pH probe; for pH of saturated solution in FaSSGF: excess solid in FaSSGF, initial pH 1.6; for pH of saturated solution in FaSSGF / pH of saturated solution in FaSSIF / pH of saturated solution in FeSSIF: 350 rpm, n = 3; for pH of saturated solution in FaSSIF: excess solid in FaSSIF, initial pH 6.5; for pH of saturated solution in FeSSIF: excess solid in FeSSIF, initial pH 5.0
How it was run: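 Excess solid was added separately to 1 mL of each medium: FaSSIF (pH 6.5; NaTC 3 mM, lecithin 0.75 mM), FeSSIF (pH 5.0; 15 mM, 3.75 mM), FaSSGF (pH 1.6; 0.08 mM, 0.02 mM), or blank versions without NaTC and lecithin. Samples were shaken at 350 rpm for 24 h at 37 °C, then read with a pH probe. Triplicate; mean ± standard deviation, n = 3.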

Saturation = format: physicochemical; details: 24 h, 37 °C, in words; for saturation solubility in gastric media, rank among the media: FaSSGF and blank FaSSGF, pH 1.6

Compound | pKa [1] | pH of saturated solution in FaSSGF [2] | pH of saturated solution in FaSSIF [2] | pH of saturated solution in FeSSIF [2] | saturation solubility in gastric media, rank among the media (Saturation) | saturation solubility in FaSSIF, rank among the media (Saturation; FaSSIF, pH 6.5) | pH of media in the presence of excess material, all media investigated ([2]; FaSSIF, FeSSIF, FaSSGF and blank equivalents)
O=C([O-])CCCCCCCNC(=O)c1ccccc1O.[Na+] [SNAC, salcaprozate sodium] | approximately 5 | 7.6 | 7.9 | 7.7 | lowest | highest | 
CCCCCCCCCC(=O)[O-].[Na+] [C10, sodium caprate] | approximately 5 | 9.2 | 9.0 | 8.8 |  |  | 
insulin: recombinant human insulin procured from Merck KGaA, used as model peptide |  |  |  |  | highest solubility |  | did not appear to impact media pH
